In ChEMBL document CHEMBL1782042, “Efficient microwave-assisted synthesis and antitumor activity of novel 4,4'-methylenebis[2-(3-aryl-4,5-dihydro-1H-pyrazol-5-yl)phenols]” (Eur J Med Chem, 2011):

Assays:
NCI-H226 [1] = assay: Cytotoxicity against human NCI-H226 cells; type: cell-based
Outline: (§1)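 NCI 60 human tumour cell line screen, second stage at five concentrations (100, 10, 1.0, 0.1 and 0.01 μM). Continuous drug exposure for 48 h, with cell growth estimated by sulforhodamine B protein staining. GI50 is the drug concentration giving a 50% reduction in net protein increase relative to control cells over the incubation.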

NCI-H23 = assay: Cytotoxicity against human NCI-H23 cells; type: cell-based; outline: as §1
NCI-H322M = assay: Cytotoxicity against human NCI-H322M cells; type: cell-based; outline: as §1
NCI-H460 [2] = assay: Cytotoxicity against human NCI-H460 cells; type: cell-based; outline: as §1
NCI-H522 = assay: Cytotoxicity against human NCI-H522 cells; type: cell-based; outline: as §1
COLO 205 [3] = assay: Cytotoxicity against human COLO205 cells; type: cell-based; outline: as §1
HCC 2998 [4] = assay: Cytotoxicity against human HCC2998 cells; type: cell-based; outline: as §1
HCT-15 = assay: Cytotoxicity against human HCT15 cells; type: cell-based; outline: as §1
SF-295 [5] = assay: Cytotoxicity against human SF295 cells; type: cell-based; outline: as §1
SF-539 [6] = assay: Cytotoxicity against human SF539 cells; type: cell-based; outline: as §1
SNB-75 = assay: Cytotoxicity against human SNB75 cells; type: cell-based
Outline: (§2)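 NCI 60 human tumour cell line screen; five concentration levels (100, 10, 1.0, 0.1 and 0.01 μM), 48 h continuous drug exposure. Cell growth estimated by sulforhodamine B (SRB) protein staining. GI50 taken as the drug concentration giving a 50% reduction in net protein increase relative to control cells over the incubation.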

HL-60(TB) = assay: Anticancer activity against human HL-60(TB) cells after 48 hrs by sulforhodamine B assay; type: functional; details: HL-60, 48 h; outline: as §1
MOLT-4 = assay: Anticancer activity against human MOLT4 cells after 48 hrs by sulforhodamine B assay; type: functional; details: MOLT-4, 48 h
Outline: (§3)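 NCI 60-cell-line in vitro screen, second stage: five concentration levels (100, 10, 1.0, 0.1 and 0.01 μM) with 48 h continuous drug exposure. Cell growth was estimated by sulforhodamine B protein staining. GI50 is the drug concentration that gives a 50% reduction in net protein increase relative to control cells over the incubation.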

Malme-3M [7] = assay: Cytotoxicity against human MALME-3M cells; type: cell-based; outline: as §1
MDA-MB-435 [8] = assay: Cytotoxicity against human MDA-MB-435 cells; type: cell-based; outline: as §1
SK-MEL-2 = assay: Cytotoxicity against human SK-MEL-2 cells; type: cell-based; outline: as §1
SK-MEL-5 = assay: Cytotoxicity against human SK-MEL-5 cells; type: cell-based; outline: as §1
UACC-62 [9] = assay: Cytotoxicity against human UACC62 cells; type: cell-based; outline: as §2
IGROV-1 = assay: Cytotoxicity against human IGROV1 cells; type: cell-based; outline: as §1
CAKI-1 [10] = assay: Cytotoxicity against human Caki1 cells; type: cell-based; outline: as §1
SN12C = assay: Cytotoxicity against human SN12C cells; type: cell-based; outline: as §2
HOP-92 = assay: Anticancer activity against human HOP92 cells after 48 hrs by sulforhodamine B assay; type: functional; details: HOP-92, 48 h; outline: as §3
NCI-H226 [11] = assay: Anticancer activity against human NCI-H226 cells after 48 hrs by sulforhodamine B assay; type: functional; details: NCI-H226, 48 h; outline: as §3
NCI-H460 [12] = assay: Anticancer activity against human NCI-H460 cells after 48 hrs by sulforhodamine B assay; type: functional; details: NCI-H460, 48 h; outline: as §3
COLO 205 [13] = assay: Anticancer activity against human COLO205 cells after 48 hrs by sulforhodamine B assay; type: functional; details: COLO 205, 48 h; outline: as §3
HCC 2998 [14] = assay: Anticancer activity against human HCC2998 cells after 48 hrs by sulforhodamine B assay; type: functional; details: HCC 2998, 48 h; outline: as §3
HCT-116 = assay: Anticancer activity against human HCT116 cells after 48 hrs by sulforhodamine B assay; type: functional; details: HCT-116, 48 h; outline: as §3
KM12 = assay: Anticancer activity against human KM12 cells after 48 hrs by sulforhodamine B assay; type: functional; details: KM12, 48 h; outline: as §3
UO-31 = assay: Cytotoxicity against human UO31 cells; type: cell-based; outline: as §2
MCF7 [15] = assay: Cytotoxicity against human MCF7 cells; type: cell-based; outline: as §1
Hs-578T = assay: Cytotoxicity against human Hs578T cells; type: cell-based; outline: as §1
BT-549 = assay: Cytotoxicity against human BT549 cells; type: cell-based; outline: as §1
MDA-MB-468 = assay: Cytotoxicity against human MDA-MB-468 cells; type: cell-based; outline: as §1
SF-295 [16] = assay: Anticancer activity against human SF295 cells after 48 hrs by sulforhodamine B assay; type: functional; details: SF-295, 48 h; outline: as §3
SF-539 [17] = assay: Anticancer activity against human SF539 cells after 48 hrs by sulforhodamine B assay; type: functional; details: SF-539, 48 h; outline: as §3
U-251 = assay: Anticancer activity against human U251 cells after 48 hrs by sulforhodamine B assay; type: functional; details: U-251, 48 h
Outline: (§4)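 NCI 60-cell-line screen, second stage. Five concentration levels (100, 10, 1.0, 0.1 and 0.01 μM), 48 h continuous drug exposure. Cell growth was estimated by sulforhodamine B protein staining. GI50 is the concentration giving a 50% reduction in net protein increase relative to control cells over the drug incubation. Compounds entered this stage after an earlier single-dose screen.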

LOX IMVI = assay: Anticancer activity against human LOXIMVI cells after 48 hrs by sulforhodamine B assay; type: functional; outline: as §3
Malme-3M [18] = assay: Anticancer activity against human MALME-3M cells after 48 hrs by sulforhodamine B assay; type: functional; outline: as §3
MDA-MB-435 [19] = assay: Anticancer activity against human MDA-MB-435 cells after 48 hrs by sulforhodamine B assay; type: functional; details: MDA-MB-435, 48 h; outline: as §3
UACC-62 [20] = assay: Anticancer activity against human UACC62 cells after 48 hrs by sulforhodamine B assay; type: functional; details: UACC-62, 48 h; outline: as §4
OVCAR-4 = assay: Anticancer activity against human OVCAR4 cells after 48 hrs by sulforhodamine B assay; type: functional; details: OVCAR-4, 48 h; outline: as §3
OVCAR-5 = assay: Anticancer activity against human OVCAR5 cells after 48 hrs by sulforhodamine B assay; type: functional; details: OVCAR-5, 48 h; outline: as §3
NCI/ADR-RES = assay: Anticancer activity against human NCI/ADR-RES cells after 48 hrs by sulforhodamine B assay; type: functional; outline: as §3
786-0 = assay: Anticancer activity against human 786-0 cells after 48 hrs by sulforhodamine B assay; type: functional; details: 786-0, 48 h; outline: as §3
A498 = assay: Anticancer activity against human A498 cells after 48 hrs by sulforhodamine B assay; type: functional; details: A498, 48 h; outline: as §3
CAKI-1 [21] = assay: Anticancer activity against human Caki1 cells after 48 hrs by sulforhodamine B assay; type: functional; details: CAKI-1, 48 h; outline: as §3
MCF7 [22] = assay: Anticancer activity against human MCF7 cells after 48 hrs by sulforhodamine B assay; type: functional; details: MCF7, 48 h; outline: as §3
MDA-MB-231 = assay: Anticancer activity against human MDA-MB-231 cells after 48 hrs by sulforhodamine B assay; type: functional; details: MDA-MB-231, 48 h; outline: as §3
T47D = assay: Anticancer activity against human T47D cells after 48 hrs by sulforhodamine B assay; type: functional; outline: as §4
CCRF-CEM = assay: Cytotoxicity against human CCRF-CEM cells; type: cell-based; outline: as §1
K562 = assay: Cytotoxicity against human K562 cells; type: cell-based; outline: as §1
RPMI-8226 = assay: Cytotoxicity against human RPMI8226 cells; type: cell-based; outline: as §1
SR = assay: Cytotoxicity against human SR cells; type: cell-based; outline: as §2
A549 = assay: Cytotoxicity against human A549 cells; type: cell-based; outline: as §1
EKVX = assay: Cytotoxicity against human EKVX cells; type: cell-based; outline: as §1

Oc1ccc(Cc2ccc(O)c(C3CC(c4ccc(Cl)cc4)=NN3)c2)cc1C1CC(c2ccc(Cl)cc2)=NN1 (stereo not given)
LC50 (NCI-H226 [1]): > 100 µM
LC50 (NCI-H23): > 100 µM
LC50 (NCI-H322M): > 100 µM
LC50 (NCI-H460 [2]): > 100 µM
LC50 (NCI-H522): 46.2 µM
LC50 (COLO 205 [3]): > 100 µM
LC50 (HCC 2998 [4]): > 100 µM
LC50 (HCT-15): > 100 µM
LC50 (SF-295 [5]): > 100 µM
LC50 (SF-539 [6]): > 100 µM
LC50 (SNB-75): > 100 µM
GI50 (HL-60(TB)): 2.66 µM
GI50 (MOLT-4): 2.7 µM
LC50 (Malme-3M [7]): > 100 µM
LC50 (MDA-MB-435 [8]): > 100 µM
LC50 (SK-MEL-2): 85.5 µM
LC50 (SK-MEL-5): 36.7 µM
LC50 (UACC-62 [9]): 43.6 µM
LC50 (IGROV-1): > 100 µM
LC50 (CAKI-1 [10]): > 100 µM
LC50 (SN12C): > 100 µM
GI50 (HOP-92): 3.39 µM
GI50 (NCI-H226 [11]): 4.74 µM
GI50 (NCI-H460 [12]): 2.15 µM
GI50 (COLO 205 [13]): 5.44 µM
GI50 (HCC 2998 [14]): 4.88 µM
GI50 (HCT-116): 1.85 µM
GI50 (KM12): 3.09 µM
LC50 (UO-31): > 100 µM
LC50 (MCF7 [15]): > 100 µM
LC50 (Hs-578T): > 100 µM
LC50 (BT-549): > 100 µM
LC50 (MDA-MB-468): > 100 µM
GI50 (SF-295 [16]): 1.47 µM
GI50 (SF-539 [17]): 5.82 µM
GI50 (U-251): 1.8 µM
GI50 (LOX IMVI): 1.82 µM
GI50 (Malme-3M [18]): 5.08 µM
GI50 (MDA-MB-435 [19]): 3.21 µM
GI50 (UACC-62 [20]): 3.16 µM
GI50 (OVCAR-4): 3.54 µM
GI50 (OVCAR-5): 6.1 µM
GI50 (NCI/ADR-RES): 2.24 µM
GI50 (786-0): 3.81 µM
GI50 (A498): 5.37 µM
GI50 (CAKI-1 [21]): 2.67 µM
GI50 (MCF7 [22]): 3.04 µM
GI50 (MDA-MB-231): 2.65 µM
GI50 (T47D): 3.79 µM
LC50 (CCRF-CEM): > 100 µM
LC50 (K562): > 100 µM
LC50 (RPMI-8226): > 100 µM
LC50 (SR): > 100 µM
LC50 (A549): > 100 µM
LC50 (EKVX): > 100 µM
